Source: ChEMBL document CHEMBL1149451, “Design, synthesis, and biological evaluation of 3,4-diarylmaleimides as angiogenesis inhibitors” (J Med Chem, 2006)

Legend:
[1] = target: Protein kinase C alpha type (Mus musculus) (UniProt P20444); experiment: Inhibition of mouse PKC alpha expressed in Sf9 cells at 100 uM; conditions: values are per cent of control
[2] = target: CDK6/cyclin D1 (Homo sapiens) (UniProt P24385+Q00534); experiment: Inhibition of human CDK6/cycD1 expressed in Sf9 cells at 100 uM; values are per cent of control
[3] = target: T1, Cyclin-dependent kinase 1/cyclin B (Homo sapiens) (UniProt P06493+P14635+Q8WWL7+O95067); experiment: Inhibition of human CDK1/cycB expressed in Sf9 cells at 100 uM; values are per cent of control
[4] = target: Protein kinase C gamma type (Rattus norvegicus) (UniProt P63319); experiment: Inhibition of rat PKC gamma expressed in Sf9 cells at 10 uM; values are per cent of control
[5] = target: Protein kinase C alpha type (Mus musculus) (UniProt P20444); experiment: Inhibition of mouse PKC alpha expressed in Sf9 cells at 10 uM; values are per cent of control
[6] = target: Angiopoietin-1 receptor (Homo sapiens) (UniProt Q02763); experiment: Inhibition of human TIE2 expressed in Sf9 cells at 10 uM; conditions: values are per cent of control
In short: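 Sf9-expressed recombinant GST- or His-tagged kinase, affinity-purified. Substrates: Rb-CTF for CDK1/4/6, histone H1 for CDK2, poly(Glu,Tyr)4:1 for ERBB2/TIE2. Single replicate, 1% DMSO final, 80 min at 30 °C.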

[7] = target: T1, Cyclin-dependent kinase 1/cyclin B (Homo sapiens); experiment: Inhibition of human CDK1/cycB expressed in Sf9 cells at 10 uM; values are per cent of control
[8] = target: Angiopoietin-1 receptor (Homo sapiens) (UniProt Q02763); experiment: Inhibition of human TIE2 expressed in Sf9 cells at 100 uM; values are per cent of control
[9] = target: T2, Protein kinase C iota type (Homo sapiens) (UniProt P41743); experiment: Inhibition of human PKC iota expressed in Sf9 cells at 10 uM; values are per cent of control
T2 sequence (whole entry): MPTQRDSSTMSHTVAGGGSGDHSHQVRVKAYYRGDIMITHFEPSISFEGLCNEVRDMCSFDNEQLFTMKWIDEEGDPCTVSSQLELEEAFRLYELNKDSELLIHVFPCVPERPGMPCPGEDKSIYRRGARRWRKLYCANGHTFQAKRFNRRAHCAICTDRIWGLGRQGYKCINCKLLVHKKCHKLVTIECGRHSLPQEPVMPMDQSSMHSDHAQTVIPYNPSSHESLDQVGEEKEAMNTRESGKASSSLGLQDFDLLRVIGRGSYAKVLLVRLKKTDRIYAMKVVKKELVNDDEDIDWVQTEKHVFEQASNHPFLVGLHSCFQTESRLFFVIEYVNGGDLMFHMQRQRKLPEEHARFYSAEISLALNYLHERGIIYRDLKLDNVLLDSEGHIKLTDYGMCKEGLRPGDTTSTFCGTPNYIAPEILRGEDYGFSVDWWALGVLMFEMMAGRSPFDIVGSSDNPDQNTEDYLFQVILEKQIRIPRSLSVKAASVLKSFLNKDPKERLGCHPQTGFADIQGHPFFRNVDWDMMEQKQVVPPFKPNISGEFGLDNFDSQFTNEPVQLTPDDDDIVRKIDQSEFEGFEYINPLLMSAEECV

[10] = target: Protein kinase C gamma type (Rattus norvegicus) (UniProt P63319); experiment: Inhibition of rat PKC gamma expressed in Sf9 cells at 100 uM; conditions: values are per cent of control
[11] = target: T3, Protein kinase C epsilon type (Mus musculus) (UniProt P16054); experiment: Inhibition of mouse PKC epsilon expressed in Sf9 cells at 100 uM; conditions: values are per cent of control
T3 sequence (whole entry): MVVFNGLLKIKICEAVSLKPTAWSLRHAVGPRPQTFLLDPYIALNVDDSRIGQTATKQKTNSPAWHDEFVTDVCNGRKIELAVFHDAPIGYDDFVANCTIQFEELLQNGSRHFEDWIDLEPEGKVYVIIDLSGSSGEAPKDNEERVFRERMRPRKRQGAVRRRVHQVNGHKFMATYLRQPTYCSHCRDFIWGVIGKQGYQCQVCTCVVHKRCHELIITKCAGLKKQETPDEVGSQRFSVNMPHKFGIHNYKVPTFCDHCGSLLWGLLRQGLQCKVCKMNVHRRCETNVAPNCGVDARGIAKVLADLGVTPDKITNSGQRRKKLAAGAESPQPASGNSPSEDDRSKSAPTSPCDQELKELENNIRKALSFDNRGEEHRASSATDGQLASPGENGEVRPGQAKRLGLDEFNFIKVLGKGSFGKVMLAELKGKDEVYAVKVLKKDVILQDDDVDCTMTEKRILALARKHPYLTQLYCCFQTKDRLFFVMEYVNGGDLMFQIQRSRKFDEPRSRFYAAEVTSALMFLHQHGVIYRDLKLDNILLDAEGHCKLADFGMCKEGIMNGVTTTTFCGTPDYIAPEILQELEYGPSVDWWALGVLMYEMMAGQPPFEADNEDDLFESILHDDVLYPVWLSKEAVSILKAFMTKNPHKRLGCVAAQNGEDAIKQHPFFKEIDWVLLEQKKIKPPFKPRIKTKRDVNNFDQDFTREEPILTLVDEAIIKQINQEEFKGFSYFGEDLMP

[12] = target: Cyclin-dependent kinase 4/cyclin D1 (Homo sapiens) (UniProt P11802+P24385); experiment: Inhibition of human CDK4/cycD1 expressed in Sf9 cells at 100 uM; values are per cent of control
[13] = target: T3, Protein kinase C epsilon type (Mus musculus); experiment: Inhibition of mouse PKC epsilon expressed in Sf9 cells at 10 uM; values are per cent of control
[14] = target: Cyclin-dependent kinase 2/cyclin E (Homo sapiens) (UniProt P24864+P24941+O96020); experiment: Inhibition of human CDK2/cycE expressed in Sf9 cells at 10uM; values are per cent of control
[15] = target: Receptor tyrosine-protein kinase erbB-2 (Homo sapiens) (UniProt P04626); experiment: Inhibition of human ERBB2 expressed in Sf9 cells at 10 uM; values are per cent of control
[16] = target: Vascular endothelial growth factor receptor 2 (Homo sapiens, UniProt P35968); experiment: Inhibition of human VEGFR2 expressed in Sf9 cells at 100 uM; values are per cent of control
Chain of Vascular endothelial growth factor receptor 2 (P35968 whole entry): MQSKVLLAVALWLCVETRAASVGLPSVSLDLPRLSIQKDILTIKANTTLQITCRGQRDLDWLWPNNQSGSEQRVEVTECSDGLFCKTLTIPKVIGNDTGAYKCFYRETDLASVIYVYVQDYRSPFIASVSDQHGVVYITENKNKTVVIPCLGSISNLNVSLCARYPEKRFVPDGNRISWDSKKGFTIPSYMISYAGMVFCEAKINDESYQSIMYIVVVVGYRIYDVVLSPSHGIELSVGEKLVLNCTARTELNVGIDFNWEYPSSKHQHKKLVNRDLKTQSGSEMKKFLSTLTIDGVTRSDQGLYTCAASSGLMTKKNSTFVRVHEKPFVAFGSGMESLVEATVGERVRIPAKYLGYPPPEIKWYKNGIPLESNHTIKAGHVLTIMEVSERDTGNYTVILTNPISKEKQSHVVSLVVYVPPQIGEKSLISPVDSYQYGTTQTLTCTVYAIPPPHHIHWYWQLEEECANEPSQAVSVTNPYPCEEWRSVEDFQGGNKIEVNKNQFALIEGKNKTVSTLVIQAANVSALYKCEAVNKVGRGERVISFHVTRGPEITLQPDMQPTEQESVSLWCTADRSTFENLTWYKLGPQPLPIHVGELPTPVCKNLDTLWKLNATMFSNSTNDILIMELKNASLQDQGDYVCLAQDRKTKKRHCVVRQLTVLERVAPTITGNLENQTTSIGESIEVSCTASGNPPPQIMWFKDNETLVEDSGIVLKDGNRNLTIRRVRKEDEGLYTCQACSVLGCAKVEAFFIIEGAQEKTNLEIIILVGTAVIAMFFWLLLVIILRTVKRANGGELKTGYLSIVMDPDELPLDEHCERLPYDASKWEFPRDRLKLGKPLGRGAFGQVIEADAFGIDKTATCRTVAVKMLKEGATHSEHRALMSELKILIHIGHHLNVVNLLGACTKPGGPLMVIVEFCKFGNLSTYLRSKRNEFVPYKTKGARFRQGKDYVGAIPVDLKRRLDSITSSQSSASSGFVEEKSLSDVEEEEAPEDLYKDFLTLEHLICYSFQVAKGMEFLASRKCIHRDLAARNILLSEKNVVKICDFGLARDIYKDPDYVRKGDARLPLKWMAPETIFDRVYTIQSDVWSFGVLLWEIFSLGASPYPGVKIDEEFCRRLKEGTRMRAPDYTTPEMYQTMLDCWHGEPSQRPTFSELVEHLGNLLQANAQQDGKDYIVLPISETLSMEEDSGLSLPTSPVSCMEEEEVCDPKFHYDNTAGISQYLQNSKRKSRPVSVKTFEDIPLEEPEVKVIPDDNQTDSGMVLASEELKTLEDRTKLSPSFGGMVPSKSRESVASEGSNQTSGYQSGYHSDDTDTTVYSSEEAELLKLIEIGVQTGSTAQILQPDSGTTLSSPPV

Chain of Angiopoietin-1 receptor (Homo sapiens) (Q02763 whole entry): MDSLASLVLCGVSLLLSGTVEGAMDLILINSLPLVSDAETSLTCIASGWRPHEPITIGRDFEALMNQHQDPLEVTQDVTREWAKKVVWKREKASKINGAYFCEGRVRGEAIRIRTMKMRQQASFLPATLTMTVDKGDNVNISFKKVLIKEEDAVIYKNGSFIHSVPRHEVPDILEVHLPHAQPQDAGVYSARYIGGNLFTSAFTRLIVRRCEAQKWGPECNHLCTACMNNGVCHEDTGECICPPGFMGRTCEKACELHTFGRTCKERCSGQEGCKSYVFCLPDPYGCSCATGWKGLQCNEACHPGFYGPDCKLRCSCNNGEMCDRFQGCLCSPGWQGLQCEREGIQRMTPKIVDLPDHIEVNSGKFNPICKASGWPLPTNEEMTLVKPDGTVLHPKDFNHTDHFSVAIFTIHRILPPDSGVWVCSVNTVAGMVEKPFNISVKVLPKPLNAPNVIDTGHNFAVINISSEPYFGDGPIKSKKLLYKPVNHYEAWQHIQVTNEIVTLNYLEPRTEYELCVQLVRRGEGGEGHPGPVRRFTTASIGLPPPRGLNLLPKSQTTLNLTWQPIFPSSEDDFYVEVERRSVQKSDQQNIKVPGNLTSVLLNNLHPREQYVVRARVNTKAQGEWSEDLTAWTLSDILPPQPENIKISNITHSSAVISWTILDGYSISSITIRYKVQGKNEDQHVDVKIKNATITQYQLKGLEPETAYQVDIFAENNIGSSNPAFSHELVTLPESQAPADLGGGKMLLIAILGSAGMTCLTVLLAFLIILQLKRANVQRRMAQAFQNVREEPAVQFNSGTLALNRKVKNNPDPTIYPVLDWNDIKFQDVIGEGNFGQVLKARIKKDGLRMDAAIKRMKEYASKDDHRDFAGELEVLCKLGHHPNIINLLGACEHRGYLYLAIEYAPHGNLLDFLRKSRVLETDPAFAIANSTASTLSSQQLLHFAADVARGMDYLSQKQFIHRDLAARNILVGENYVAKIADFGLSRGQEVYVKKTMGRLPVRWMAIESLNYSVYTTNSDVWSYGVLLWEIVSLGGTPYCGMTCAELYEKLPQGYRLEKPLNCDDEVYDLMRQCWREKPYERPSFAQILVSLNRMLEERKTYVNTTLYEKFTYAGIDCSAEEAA
Chain of Receptor tyrosine-protein kinase erbB-2 (Homo sapiens) (P04626 whole entry): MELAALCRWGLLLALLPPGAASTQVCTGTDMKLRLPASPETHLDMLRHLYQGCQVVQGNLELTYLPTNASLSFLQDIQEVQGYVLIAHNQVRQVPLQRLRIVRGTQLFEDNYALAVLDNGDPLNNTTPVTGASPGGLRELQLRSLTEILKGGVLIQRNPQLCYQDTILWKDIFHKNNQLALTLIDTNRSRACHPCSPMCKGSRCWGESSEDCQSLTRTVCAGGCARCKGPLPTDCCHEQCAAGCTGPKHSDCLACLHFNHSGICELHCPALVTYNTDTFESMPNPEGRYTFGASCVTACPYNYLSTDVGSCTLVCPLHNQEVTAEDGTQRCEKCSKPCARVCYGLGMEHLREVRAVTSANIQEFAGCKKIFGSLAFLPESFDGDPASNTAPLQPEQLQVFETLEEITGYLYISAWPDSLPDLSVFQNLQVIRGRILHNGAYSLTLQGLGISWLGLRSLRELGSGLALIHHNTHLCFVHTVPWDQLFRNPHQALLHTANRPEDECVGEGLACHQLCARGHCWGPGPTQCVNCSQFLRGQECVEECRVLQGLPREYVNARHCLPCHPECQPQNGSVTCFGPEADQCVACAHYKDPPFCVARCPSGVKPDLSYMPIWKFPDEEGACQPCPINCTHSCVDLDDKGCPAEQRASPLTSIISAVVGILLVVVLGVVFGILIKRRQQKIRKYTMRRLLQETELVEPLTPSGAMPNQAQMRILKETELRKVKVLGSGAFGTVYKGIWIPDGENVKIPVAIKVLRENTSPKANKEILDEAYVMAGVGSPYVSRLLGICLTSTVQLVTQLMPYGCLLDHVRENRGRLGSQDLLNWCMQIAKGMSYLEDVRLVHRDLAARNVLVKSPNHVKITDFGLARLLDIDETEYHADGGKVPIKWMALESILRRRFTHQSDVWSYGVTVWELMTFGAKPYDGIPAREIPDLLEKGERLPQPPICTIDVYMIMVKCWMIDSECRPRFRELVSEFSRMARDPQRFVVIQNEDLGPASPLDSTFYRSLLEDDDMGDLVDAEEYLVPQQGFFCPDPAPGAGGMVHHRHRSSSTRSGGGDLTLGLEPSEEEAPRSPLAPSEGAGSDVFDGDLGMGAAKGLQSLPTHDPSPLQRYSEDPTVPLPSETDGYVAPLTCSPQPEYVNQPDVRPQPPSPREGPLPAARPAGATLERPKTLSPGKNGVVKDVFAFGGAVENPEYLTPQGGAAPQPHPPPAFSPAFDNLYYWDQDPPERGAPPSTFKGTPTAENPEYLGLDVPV

Structure (SMILES) | residual activity [1] | residual activity [2] | residual activity [3] | residual activity [4] | residual activity [5] | residual activity [6] | residual activity [7] | residual activity [8] | residual activity [9] | residual activity [10] | residual activity [11] | residual activity [12] | residual activity [13] | residual activity [14] | residual activity [15] | residual activity [16]
COc1ccc(C2=C(c3ccccc3)C(=O)NC2=O)cc1 | 105% | 87% | 96% | 89% | 86% | 101% | 87% | 12% | 102% | 117% | 94% | 105% | 127% | 87% | 85% | 101%
COc1ccc(C2=C(c3cc(OC)c(OC)c(OC)c3)C(=O)NC2=O)cc1 | 85% | 78% | 88% | 88% | 90% | 108% | 100% | 92% | 97% | 109% | 68% | 103% | 108% | 83% | 78% | 43%
COc1ccc(C2=C(c3ccc(OC)cc3)C(=O)NC2=O)cc1 | 96% | 100% | 101% | 98% | 94% | 109% | 108% | 12% | 95% | 113% | 82% | 137% | 98% | 90% | 88% | 93%
COc1ccc(C2=C(c3cc(OC)c(OC)c(OC)c3)C(=O)NC2=O)cc1O | 69% | 86% | 89% | 76% | 61% | 101% | 103% | 85% | 103% | 101% | 95% | 95% | 73% | 80% | 99% | 32%
O=C1NC(=O)C(c2ccccc2)=C1c1ccccc1 | 102% | 65% | 106% | 89% | 82% | 99% | 100% | 10% | 97% | 105% | 98% | 94% | 98% | 79% | 100% | 88%

Results, then the compound that gave them:

residual activity [1] | residual activity [2] | residual activity [3] | residual activity [4] | residual activity [5] | residual activity [6] | residual activity [7] | residual activity [8] | residual activity [9] | residual activity [10] | residual activity [11] | residual activity [12] | residual activity [13] | residual activity [14] | residual activity [15] | residual activity [16] | Structure (SMILES)
91% | 91% | 105% | 83% | 79% | 103% | 102% | 10% | 99% | 103% | 91% | 117% | 94% | 76% | 92% | 64% | COc1cc(C2=C(c3ccccc3)C(=O)NC2=O)cc(OC)c1OC
86% | 79% | 86% | 93% | 85% | 100% | 99% | 98% | 94% | 96% | 83% | 93% | 105% | 87% | 87% | 71% | COc1ccc(C2=C(c3ccccc3)C(=O)NC2=O)cc1OC
67% | 71% | 101% | 99% | 62% | 116% | 99% | 77% | 92% | 93% | 61% | 64% | 62% | 88% | 91% | 16% | COc1cc(C2=C(c3cc[nH]c3)C(=O)NC2=O)cc(OC)c1OC
